One assay has as its target NDM-1 (Klebsiella pneumoniae, UniProt C7C422). The assay is described as follows: In vitro enzyme inhibition assay, purified recombinant NDM-1. It counts as biochemical. A digest of the protocol: (§1)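 Purified recombinant enzyme at 4 nM was preincubated 5–10 min at RT with varying inhibitor concentrations. Buffer was 50 mM HEPES pH 7.5, 0.2% DMSO, 1% PEG 4000, with either 10 μM ZnSO4 or no zinc (Chelex-100-treated, 2 h, filtered). Reactions were started with nitrocefin (30 μM final, A490) or meropenem (50 μM final, A300) and followed 60 s. IC50 came from the linear portion of progress curves. Duplicates.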

Assay [1] is described as follows: Zn2+ affinity by competition with colorimetric PAR assay. It counts as binding. The following applies: read-out: Kd,Zn2; PAR 100 μM, ZnSO4 10 μM, pH 7.5, 3 h at 25 °C. In a few lines:
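The test compound was titrated into Chelex-100-treated 20 mM HEPES, 100 mM NaCl, pH 7.5, containing PAR 100 μM and ZnSO4 10 μM, then incubated 3 h at 25 °C. Zn2+ displacement from PAR was read as the fall in absorbance at 492 nm. Kd was estimated from the known PAR stability constant at pH 7.4.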

The target in another assay is VIM-2 (Escherichia coli, UniProt Q5U7L7). The assay is described as follows: In vitro enzyme inhibition assay, purified recombinant VIM-2. It counts as biochemical. In a few lines: as §1
In another assay the target is IMP-7. As to the kind of experiment: In vitro enzyme inhibition assay, purified recombinant IMP-7. It counts as biochemical. The settings on record: read-out: IC50 IMP-7 - Zn; Zn2+-depleted (Chelex-100-treated) buffer. In a few lines:
as §1

Assay [2] concerns E. coli expressing blaNDM-1. As to the kind of experiment: Meropenem rescue concentration, antimicrobial susceptibility test. It counts as cell-based, Escherichia coli. The settings on record: for RC in MHB, NDM-1: rescue concentration at meropenem 2 μg/mL. A digest of the protocol: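 Checkerboard broth microdilution in Mueller–Hinton broth against E. coli carrying the plasmid-borne MBL gene. Meropenem used five 2-fold dilutions and the test compound six 2-fold dilutions, within 0.5–64 μg/mL; the test compound was dissolved in water or 50% methanol. Inoculum was adjusted to OD625 0.08–0.10, then diluted 200-fold. Incubation was 20 h static at 37 °C, read at OD600. RC is the compound concentration restoring susceptibility at meropenem 2 μg/mL. ≥2 replicates.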

[3] abbreviates: IC50 NDM-1 + Zn, Zn2+-supplemented (10 μM) buffer.
[4] abbreviates: IC50 NDM-1 - Zn, Zn2+-depleted (Chelex-100-treated) buffer.

Sequence of NDM-1 (C7C422 29-270, looked up, species assumed): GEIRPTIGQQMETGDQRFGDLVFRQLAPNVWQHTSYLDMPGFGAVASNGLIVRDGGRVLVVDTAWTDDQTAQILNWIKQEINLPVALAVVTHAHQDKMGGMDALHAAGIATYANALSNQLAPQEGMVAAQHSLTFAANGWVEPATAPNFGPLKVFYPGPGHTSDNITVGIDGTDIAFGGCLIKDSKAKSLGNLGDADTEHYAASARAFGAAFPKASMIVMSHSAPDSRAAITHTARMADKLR

As a reminder, the IC50 is the concentration that gives 50% inhibition. What is called Kd is the equilibrium constant for the complex coming apart. Regarding `CN[C@@H](CN[C@@H](CN[C@@H](CC(=O)O)C(=O)O)C(=O)O)C(=O)O` [Compound 3, ((S)-2-Carboxy-2-(((S)-2-carboxy-2-(methylamino)ethyl)amino) Ethyl)-L-aspartic Acid], the values for the IC50 on NDM-1 (setting [3]) and at NDM-1 (setting [4]) were 95.3 ± 3 µM and > 500 µM, respectively. In addition, the Kd in assay [1] is 0.0087 ± 0.0009 µM.
`CC(C)(S)C(NC[C@H](NC[C@H](N)C(=O)O)C(=O)O)C(=O)O` (stereo in doubt) [Compound 14, (R)-2-(((S)-2-(((S)-2-Amino-2-carboxyethyl)amino)-2-carboxyethyl)amino)-3-mercapto-3-methylbutanoic Acid]: the IC50 on VIM-2 was 246 ± 17 µM; on NDM-1 (setting [3]), 112 ± 4.8 µM; at NDM-1 (setting [4]), 185 ± 7.8 µM; at IMP-7, > 500 µM. In addition, the Kd in assay [1] came to 0.0026 ± 0.0004 µM. For the same compound, in assay [2], the “RC in MHB, NDM-1” value came out at 32 µg/mL.
In the case of `N=C(N)NCCC[C@H](NC[C@H](NC[C@H](N)C(=O)O)C(=O)O)C(=O)O` [Compound 17, ((S)-2-(((S)-2-Amino-2-carboxyethyl)amino)-2-carboxyethyl)-L-arginine], the concentration for half-maximal inhibition (IC50) at NDM-1 (setting [3]) was > 100 µM; on NDM-1 (setting [4]) it was > 1000 µM. Moreover, in assay [1], the Kd turned out to be 0.024 ± 0.006 µM. Further, the “RC in MHB, NDM-1” value in assay [2] was >64 µg/mL.
For `N[C@@H](CN[C@@H](CN[C@@H](CC(=O)O)C(=O)O)C(=O)O)CSCCO` [Compound 8, ((S)-2-(((S)-2-Amino-3-((2-hydroxyethyl)thio)propyl)amino)-2-carboxyethyl)-L-aspartic Acid], the half-maximal inhibitory concentration (IC50) at NDM-1 (setting [3]) was > 250 µM; on NDM-1 (setting [4]), > 500 µM. Besides, the Kd in assay [1] worked out at 0.06 ± 0.013 µM. Also, in assay [2], the “RC in MHB, NDM-1” value turned out to be 64 µg/mL.
`CCCSC[C@@H](N)CN[C@@H](CN[C@@H](CC(=O)O)C(=O)O)C(=O)O` [Compound 7, ((S)-2-(((S)-2-Amino-3-(propylthio)propyl)amino)-2-carboxyethyl)-L-aspartic Acid]: the half-maximal inhibitory concentration (IC50) on NDM-1 (setting [3]) is 29.2 ± 1 µM; on NDM-1 (setting [4]), > 500 µM. The Kd in assay [1] amounted to 0.109 ± 0.04 µM. For the same compound, the “RC in MHB, NDM-1” value in assay [2] was >64 µg/mL.
In the case of `N[C@@H](CN[C@@H](CN[C@@H](Cc1cccs1)C(=O)O)C(=O)O)C(=O)O` [Compound 23, (S)-2-Amino-3-(((S)-1-carboxy-2-(((S)-1-carboxy-2-(thiophen-2-yl)ethyl)amino)ethyl)amino)propanoic Acid], the IC50 amounted to 42.2 ± 4.1 µM at NDM-1 (setting [3]) and 9.7 ± 1.7 µM on NDM-1 (setting [4]). Also, the Kd in assay [1] is 0.0042 ± 0.0025 µM. Moreover, the “rescue concentration (RC), biological activity” value in assay [2] (meropenem 2 μg/mL, resistant E. coli, MBL not given) is > 8 μg/mL. The “RC in MHB, NDM-1” value in assay [2] worked out at 64 µg/mL.
For `N[C@@H](CN[C@@H](CN[C@@H](Cc1ccc(OP(=O)(O)O)cc1)C(=O)O)C(=O)O)C(=O)O` (mixture of isomers) [Compound 21, (S)-2-Amino-3-(((S)-1-carboxy-2-(((S)-1-carboxy-2-(4-(phosphonooxy)phenyl)ethyl)amino)ethyl)amino)propanoic Acid], the results for the concentration for half-maximal inhibition (IC50) at NDM-1 (setting [3]) and at NDM-1 (setting [4]) were 54 ± 5.6 µM and 25.1 ± 8.3 µM, respectively. Also, in assay [1], the dissociation constant (Kd) was 0.0108 ± 0.0081 µM. For the same compound, the “RC in MHB, NDM-1” value in assay [2] was 64 µg/mL.
As for `N[C@@H](CN[C@@H](CN[C@@H](CC(=O)O)C(=O)O)CSc1ccccc1)C(=O)O` [Compound 9, ((S)-2-(((S)-2-Amino-2-carboxyethyl)amino)-3-(phenylthio)propyl)-L-aspartic Acid], the figures for the IC50 on NDM-1 (setting [3]) and at NDM-1 (setting [4]) were 58 ± 5 µM and > 500 µM, respectively. Also, the dissociation constant Kd in assay [1] was 0.0023 ± 0.0019 µM. Besides, in assay [2], the “RC in MHB, NDM-1” value was >64 µg/mL.
`N[C@@H](CN[C@@H](CNC(CS)C(=O)O)C(=O)O)C(=O)O` (stereo in doubt) [Compound 12, (S)-2-Amino-3-(((S)-1-carboxy-2-(((R)-1-carboxy-2-mercaptoethyl)amino)ethyl)amino)propanoic Acid]: the IC50 at NDM-1 (setting [3]) came to 404 ± 18.2 µM; at NDM-1 (setting [4]) it was 5.8 ± 0.5 µM. In addition, the Kd in assay [1] is 0.0044 ± 0.0018 µM. Also, the “RC in MHB, NDM-1” value in assay [2] was 32 µg/mL.
`N[C@@H](CN[C@@H](CN[C@@H](CCS)C(=O)O)C(=O)O)C(=O)O` [Compound 13, ((S)-2-(((S)-2-Amino-2-carboxyethyl)amino)-2-carboxyethyl)-L-homocysteine]: the results for the IC50 on NDM-1 (setting [3]) and at NDM-1 (setting [4]) were > 100 µM and > 1000 µM, respectively. Further, the “RC in MHB, NDM-1” value in assay [2] stood at 64 µg/mL.
`N[C@@H](CN[C@@H](CN[C@H](C(=O)O)c1ccc(O)cc1)C(=O)O)C(=O)O` [Compound 22, (S)-2-Amino-3-(((S)-1-carboxy-2-(((S)-carboxy(4-hydroxyphenyl)methyl)amino)ethyl)amino)propanoic Acid]: the IC50 on NDM-1 (setting [3]) came to 283 ± 27.4 µM; at NDM-1 (setting [4]), 23 ± 3.6 µM. Moreover, the Kd in assay [1] amounted to 0.0095 ± 0.0065 µM. In addition, the “RC in MHB, NDM-1” value in assay [2] was >64 µg/mL.
The corresponding values for `N[C@@H](CN[C@@H](CN[C@@H](CO)C(=O)O)C(=O)O)C(=O)O` [Compound 19, (S)-2-Amino-3-(((S)-1-carboxy-2-(((S)-1-carboxy-2-hydroxyethyl)amino)ethyl)amino)propanoic Acid] are 80 ± 0.7 µM, > 1000 µM, 0.0045 ± 0.00175 µM and 32 µg/mL.
In the same order, the values of `Cc1ccc(SC[C@@H](N)CN[C@@H](CN[C@@H](CC(=O)O)C(=O)O)C(=O)O)cc1` [Compound 5, ((S)-2-(((S)-2-Amino-3-(P-tolylthio)propyl)amino)-2-carboxyethyl)-L-aspartic Acid] are 104 ± 2 µM, 97.2 ± 34.2 µM, 0.0014 ± 0.00056 µM and 32 µg/mL.
The corresponding values for `NCC(=O)N[C@@H](CN[C@@H](CN[C@@H](CC(=O)O)C(=O)O)C(=O)O)C(=O)O` [Compound 1, ((S)-2-(((S)-2-(2-Aminoacetamido)-2-carboxyethyl)amino)-2-carboxyethyl)-L-aspartic Acid] are > 100 µM, > 500 µM, 0.0199 ± 0.0032 µM and >64 µg/mL.
On to `N[C@@H](CN[C@@H](CNC(CS)C(=O)O)C(=O)O)C(=O)O` (stereo in doubt) [Compound 11, (S)-2-Amino-3-(((S)-1-carboxy-2-(((S)-1-carboxy-2-mercaptoethyl)amino)ethyl)amino)propanoic Acid], for which the 50% inhibitory concentration (IC50) worked out at 22 ± 1 µM at VIM-2, 15.6 ± 0.2 µM at NDM-1 (setting [3]), 21.5 ± 0.8 µM on NDM-1 (setting [4]) and 328 ± 15 µM on IMP-7. Also, the Kd in assay [1] turned out to be 0.0002 ± 5e-05 µM. Moreover, the “RC in MHB, NDM-1” value in assay [2] came to 32 µg/mL.
For `NC(Cc1ccc(O)cc1)C(=O)N[C@@H](CN[C@@H](CN[C@@H](CC(=O)O)C(=O)O)C(=O)O)C(=O)O` (stereo in doubt) [Compound 2, ((S)-2-(((S)-2-((R)-2-Amino-3-(4-hydroxyphenyl)propanamido)-2-carboxyethyl)amino)-2-carboxyethyl)-L-aspartic Acid], the IC50 on NDM-1 (setting [3]) was > 100 µM; on NDM-1 (setting [4]), > 500 µM. In assay [1], the dissociation constant Kd worked out at 0.0014 ± 0.00056 µM. In assay [2], the “RC in MHB, NDM-1” value was >64 µg/mL.

These data come from paper PMC8829947 (ACS Omega, 2022).
